# Assays:
# Escherichia coli = test: Antimicrobial activity against Escherichia coli ATCC 25922; type: functional
# [1] = Stability in presence of alpha-chymotrypsin after 48 hrs; type: ADME
# Outline: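 Digestion with α-chymotrypsin (2 μg/mL final) of 100 μg/mL compound in 100 mM Tris-HCl with 10 mM CaCl2. Aliquots taken at 0, 15, 30, 60, 120, 240 min, 24 and 48 h. Quenched with 10% acetic acid plus atenolol external standard, then quantified by LC-MS/MS in positive MRM mode, in duplicate. Remaining compound expressed relative to enzyme-free control.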
# [2] = Stability in aqueous solution at pH7.4 after 48 hrs; type: physicochemical; conditions: buffer, pH 7.4, 48 h
# [3] = Hemolytic activity in human RBC assessed as hemolysis at 1000 ug/ml after 1 hr; type: ADME, cell-based; conditions: erythrocyte
compound,measurement,setting,value
N=C(N)NCCC[C@H](NC(=O)C(CN)(CCC1CCCCC1)CCC1CCCCC1)C(N)=O,MBC,Escherichia coli,289 µM
same,MIC,Escherichia coli,144 µM
same,Stability,[1],Stable
same,Stability,[2],Stable
same,Activity,[3],Non-toxic

# Source: ChEMBL document CHEMBL1156791, “Antimicrobial activity of small beta-peptidomimetics based on the pharmacophore model of short cationic antimicrobial peptides” (J Med Chem, 2010)
